Screening data: PubChem, several laboratories
An excerpt weighted towards active compounds, which were near 3.1% of everything screened.
Ins promoter up: insulin promoter activators in MIN6 cells, imaging, high-content screening, mouse beta cells | z-score at 5 µM | 190,000 tested, 0.3% active | MIN6 insulin promoter-GFP reporter; stronger effect = higher value;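 active = z-score above 3 at 5 µM with at least 500 cells counted in the well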
RAM network inh: inhibitors of the yeast RAM network, primary screen, dse1pr::URA3 reporter, 5-FOA selection; AID 868, 2007; 190,000 tested, 1.8% active; inhibition, % at 50 µM; S. cerevisiae dse1pr::URA3 reporter, 5-FOA growth OD615, 2 d; analog-sensitive cbk1-as2 kinase mutant strain;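 active = inhibition above a set limit, 3 SD over mean compound inhibition, cut at about 8.4% in these data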;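 note: inhibition rescues growth on 5-FOA so higher OD means more RAM inhibition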
Yeast growth inh: growth inhibitors of yeast BB579 in restrictive medium, primary screen, yeast lifespan-shortening project, S. cerevisiae | inhibition, % at 10 µM | OD615, 48 h | 140,000 tested, 0.51% active;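 active = inhibition above a set limit, 3 SD over the mean compound inhibition, cut at about 44% in these data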
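test system = yeast BB579 (DeaD) | buffer or medium = restrictive CSMM-D medium | doses = single compound dose of 10 µM, 0.25% DMSO final | times = 4 h preincubation and 48 h exposure at 30 °C | technique = culture absorbance at 615 nm | benchmarks = amphotericin B 10 µg/mL, positive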
INS promoter inh: inhibitors of insulin promoter-driven GFP, primary screen, imaging, TRM-6 cells (human fetal islet line), eGFP reporter, cell count; AID 1273, 2008; inhibition, % at 2 µM; 130,000 tested, 0.9% active; reporter expression induced with tamoxifen;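 active = inhibition above the mean plus 3 SD, with well images judged a real hit on visual review, cut at about 60% in these data, passing the limit was not always enough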
Yeast lifespan up: compounds extending yeast replicative lifespan, primary screen, S. cerevisiae, OD615 | inhibition of the nicotinamide effect, % at 10 µM | 130,000 tested, 0.68% active | AID 775, 2007 | S. cerevisiae growth with nicotinamide; deaD strain in restrictive glucose medium;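 active = inhibition above a set limit, placed 3 SD over the median of all compounds, cut at about 26% in these data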
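Assay system: DeaD-strain S. cerevisiae. Medium: CSMM-D glucose medium, restrictive. Reagent: nicotinamide, 1.5 mM, co-present with compound. Compound: 10 µM single point, 0.25% DMSO. Schedule: culture preincubation 4 h, compound exposure 48 h, both 30 °C. Detection: absorbance at 615 nm.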
RAM efflux-def: 5-FOA growth of efflux-deficient control yeast, dose response, counter-screen for RAM network inhibitor project, S. cerevisiae, OD615; shares compounds with RAM network inh; S. cerevisiae efflux-deficient reporter strain, 5-FOA growth OD615, 2 days; max inhibition, %; 1,200 tested, under 10 active; AID 1305, 2008; call rule not given here
Of the large screens only hits and unclear results are named; the others gave an inactive call (follow-up assays come after a bar, where shown).

COc1cccc(CNC(=O)C2CCC(CNc3c(N4CCC(C)CC4)c(=O)c3=O)CC2)c1 (configuration not stated)	none (no result: RAM network inh, Yeast growth inh, INS promoter inh, Yeast lifespan up)
CSc1ccc(Cl)c(C(=O)NCCOc2cc(C(C)C)ccc2C)c1	RAM network inh 14 | RAM efflux-def inactive
CCOc1ccc2nc(SCc3ccc(OC)cc3)sc2c1	none (no result: Ins promoter up)
Cc1noc(NS(=O)(=O)c2ccc(N/C=C\C(=O)c3ccncc3)cc2)c1C	none
CCC(=O)N1c2ccccc2[C@@H](N(C(C)=O)c2ccccc2)C[C@H]1C	none
O=C(N/C(=C/c1cccs1)C(=O)N1CCOCC1)c1ccco1	none
CCc1sc(C(=O)Nc2cc(Cl)ccc2N2CCCCC2)cc1C	RAM network inh 13.9 (no result: Ins promoter up, INS promoter inh) | RAM efflux-def inactive
O=[N+]([O-])c1ccc(N/N=C/c2sc(N3CCOCC3)nc2-c2ccccc2)c(S(=O)(=O)Nc2ccc(Cl)cc2)c1	Ins promoter up inconclusive, RAM network inh 12 (no result: Yeast growth inh, Yeast lifespan up) | RAM efflux-def inactive
O=C(NCc1cccc(C(F)(F)F)c1)c1cccc(S(=O)(=O)NCc2ccccc2)c1	none (no result: Ins promoter up)
COc1c(F)c(F)c(C(=O)Nc2ccc(NC(=O)Cc3ccccc3)cc2)c(F)c1F	none (no result: Yeast growth inh, INS promoter inh, Yeast lifespan up)
COC(=O)CSc1nc(N2CCCCC2)c2c(c1C#N)CCCC2	RAM network inh 14 | RAM efflux-def inactive
COc1cccc(CN(Cc2ccco2)S(=O)(=O)c2ccc(S(=O)(=O)NCc3ccccc3)cc2)c1OC	RAM network inh 14 (no result: Yeast lifespan up) | RAM efflux-def inactive
Cc1nnc(SCCCN2C(=O)c3ccccc3C2=O)o1	none (no result: INS promoter inh)
Cc1[nH]n(-c2ccccc2)c(=O)c1N=Nc1ccccc1	RAM network inh 13 (no result: Yeast growth inh, Yeast lifespan up) | RAM efflux-def inactive
CCCCCn1nc(-c2ccccc2)c2nc3ccccc3nc21	none (no result: Ins promoter up)
CCCCN1C(=O)/C(=C/C=C2/CC(C)(C)CN2C)SC1=S	RAM network inh 12 (no result: Ins promoter up) | RAM efflux-def inactive
CCOc1ccc(/C=C2/SC(=S)N(C(C(=O)O)c3ccccc3)C2=O)cc1OCC (configuration not stated)	RAM network inh 13 (no result: Yeast growth inh, INS promoter inh, Yeast lifespan up) | RAM efflux-def inactive
Cc1ccc(C2=NN(Cc3nnc(-c4ccccc4)o3)C(=O)SC2)cc1	RAM network inh 12.1 | RAM efflux-def inactive
COc1ccc(/C=C(\C#N)C(=O)NCC2CCCO2)cc1OC (configuration not stated)	none (no result: INS promoter inh)
COc1ccc(-c2nc3ccccc3c(=O)n2CCOc2ccccc2C)cc1	RAM network inh 21 (no result: INS promoter inh) | RAM efflux-def inactive
Cc1cc(C)c(S(=O)(=O)Nc2ccc3c(c2)CCC3)c(C)c1	RAM network inh 13 | RAM efflux-def inactive
C#Cc1cccc(NC(=O)C2CCN(C(C)=O)CC2)c1	none (no result: Yeast growth inh, INS promoter inh, Yeast lifespan up)
CCOC(=O)C1=C(CC)Nc2ccccc2N=C1NC(=O)c1cc(S(=O)(=O)N(C)C)ccc1Cl	RAM network inh 13 | RAM efflux-def inactive
CNC(=S)N(C)[C@H]1c2c(ccc3ccccc23)OC[C@H]1CO	none (no result: Yeast growth inh, Yeast lifespan up)
CCN1C(=O)N(C)[C@@H](c2ccccc2)C(C(=O)OC)=C1C	none (no result: RAM network inh, Yeast growth inh, INS promoter inh, Yeast lifespan up)
COc1cccc(CN(Cc2ccccc2F)S(=O)(=O)c2ccc(S(=O)(=O)NCc3ccccc3)cc2)c1	RAM network inh 18 (no result: INS promoter inh) | RAM efflux-def inactive
O=C(CN(C(=O)CCC(=O)Nc1ccccn1)c1ccc2c(c1)OCCO2)NCCc1ccccc1	RAM network inh 15 (no result: INS promoter inh, Yeast lifespan up) | RAM efflux-def inactive
O=C(Cc1ccccc1)NNC(=O)c1ccccc1C(=O)O	none (no result: RAM network inh, Yeast growth inh, INS promoter inh, Yeast lifespan up)
Cc1ccc(S(=O)(=O)c2nc(Nc3ccccc3)sc2Cl)cc1	RAM network inh 13.1 (no result: INS promoter inh) | RAM efflux-def inactive
O=C(CCCSc1nc2ccccc2[nH]1)Nc1nnc(-c2ccccc2)o1	RAM network inh 13.8 | RAM efflux-def inactive
COc1ccc(-c2nc3ccccc3c(=O)n2CCOc2cc(C)ccc2C)cc1	RAM network inh 14 | RAM efflux-def inactive
COC(=O)c1ccc(S(=O)(=O)NC(C)(C)C)n1C	none (no result: RAM network inh, Yeast growth inh, INS promoter inh, Yeast lifespan up)
COc1ccc(/C=C2\SC(=S)N(C(Cc3ccccc3)C(=O)O)C2=O)cc1 (configuration not stated)	RAM network inh 34 (no result: Yeast growth inh, INS promoter inh, Yeast lifespan up) | RAM efflux-def inactive
COc1cccc(C(=O)OCC(=O)Nc2cc(C)c(C)cc2[N+](=O)[O-])c1	none (no result: INS promoter inh)
CCCc1nc(SCC(=O)N2CCc3ccccc32)c2c(C)c(C)sc2n1	none (no result: Ins promoter up)
CC(C)C(c1nnnn1C1CCCC1)N1CCc2ccccc21 (configuration not stated)	none (no result: INS promoter inh)
COC(=O)C1=NNC2(c3ccc(Cl)cc3)C(=O)N(c3ccccc3)C(=O)C12 (configuration not stated)	none (no result: INS promoter inh)
O=C(/C=C/c1cccc([N+](=O)[O-])c1)NCCSCc1ccc(Cl)cc1	none
